Bioassay records from PubChem.
Shown are actives, neighbours in structure and some others; about 1.7% of the full set was active somewhere.
Myeloid diff MLP: induction of myeloid progenitor differentiation, primary screen, cell-based, flow cytometry, MLPCN library. ER-HoxA9 myeloid progenitors, lysozyme-GFP differentiation. calls only at 10 µM. 360,000 tested, 1% active;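 active = normalized GFP-positive differentiation at or above the plate's own cutoff, the solvent-only control mean plus 3 SD; inconclusive = no clear call, values can overlap the other calls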;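 note: cells exposed to compound for four days before flow analysis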
Vif inh: HIV Vif self-association inhibitors, primary screen, imaging, HEK293T, single point | 340,000 tested, 0.35% active | inhibition, % at 7.49 µM | HEK293T cells, Vif self-association by quenched fluorescence, 24 h | AID 602346, 2012; in the data active = inhibition above about 50%, passing the limit was not always enough; inconclusive = no clear call, values can overlap the other calls; inactive = below about 31%
Pemphigus Ab inh: inhibitors of pemphigus antibody binding to DSG3, primary screen, biochemical, bead-based, flow cytometry, scFv-GFP; DSG3-coupled beads, scFv-anti-DSG3-GFP binding; hits give low values; Desmoglein-3 (Homo sapiens), P32926; binding (percent of control), % at 10 µM; 310,000 tested, 0.48% active; AID 588358, 2011;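 active = binding more than 3 SD below its plate's average and above zero; inconclusive = below that plate limit but binding exactly zero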;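 note: hits lower antibody fragment binding to DSG3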
Target sequence (P32926 whole entry, looked up, the tested form may be a part): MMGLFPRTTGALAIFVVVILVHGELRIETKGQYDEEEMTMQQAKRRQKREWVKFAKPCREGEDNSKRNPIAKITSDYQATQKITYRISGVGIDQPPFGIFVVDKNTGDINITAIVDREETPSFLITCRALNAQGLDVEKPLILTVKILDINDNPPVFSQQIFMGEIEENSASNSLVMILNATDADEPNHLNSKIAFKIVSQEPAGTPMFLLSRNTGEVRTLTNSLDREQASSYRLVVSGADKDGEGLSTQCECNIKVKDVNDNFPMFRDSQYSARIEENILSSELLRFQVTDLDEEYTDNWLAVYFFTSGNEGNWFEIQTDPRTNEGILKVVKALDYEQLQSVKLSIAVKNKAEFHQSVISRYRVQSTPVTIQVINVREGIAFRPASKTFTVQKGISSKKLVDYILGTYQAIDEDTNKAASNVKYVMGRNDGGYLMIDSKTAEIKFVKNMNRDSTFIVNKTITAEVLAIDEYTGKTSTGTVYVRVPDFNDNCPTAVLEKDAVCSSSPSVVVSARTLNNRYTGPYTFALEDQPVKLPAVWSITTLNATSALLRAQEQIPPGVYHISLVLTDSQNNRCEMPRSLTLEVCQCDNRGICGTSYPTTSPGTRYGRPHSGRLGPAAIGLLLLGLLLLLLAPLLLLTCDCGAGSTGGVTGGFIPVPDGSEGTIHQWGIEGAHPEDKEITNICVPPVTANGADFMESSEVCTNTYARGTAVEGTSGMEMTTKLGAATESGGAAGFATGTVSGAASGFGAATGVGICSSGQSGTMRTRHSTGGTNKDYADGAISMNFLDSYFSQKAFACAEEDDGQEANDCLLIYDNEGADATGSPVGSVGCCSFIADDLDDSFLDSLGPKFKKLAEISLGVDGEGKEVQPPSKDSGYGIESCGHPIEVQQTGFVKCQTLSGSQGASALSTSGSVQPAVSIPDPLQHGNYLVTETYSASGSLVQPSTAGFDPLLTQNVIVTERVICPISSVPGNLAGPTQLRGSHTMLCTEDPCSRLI
T cell HTS: modulators of CD8 T cell-vesicle binding, primary screen, mouse 2C CD8+ T cells, flow cytometry. 2C CD8+ T cell-vesicle binding; hits give low values. response (vesicle binding), % at 7 µM. 330,000 tested, 0.068% active. AID 2052, 2009;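 active = response, share of CD8 T cells binding vesicles, and their 90th percentile fluorescence all below set limits, cut at about 80% in these data, passing the limit was not always enough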;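 note: values below 100% mean blocked vesicle binding to the CD8+ T cells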
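incubation = binding step 1.5 h, 37 °C, antibody labelling 20 min, ice | test system = 2C mouse CD8+ T cells | read-out basis = percent CD8+ FL2 mean versus row control | controls = Peptide-free naked vesicles (low) and QL9 vesicles with 0.7% DMSO vehicle (high) | detection = flow cytometry of vesicle-bound cells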
Myeloid diff: inducers of myeloid progenitor differentiation, confirmation, cell-based, GFP/Mac1 flow cytometry, cherry pick 01; shares compounds with Myeloid diff MLP; ER-HoxA9 myeloid progenitors, GFP/Mac1 double-positive flow; calls only; 2,300 tested, 2% active;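 active = share of green or green-and-red cells above 9 and 9% in run 1 or 4 and 3% in run 2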
GFP autofluor: counter-screen for myeloid differentiation promoters: compound fluorescence. ER-HoxA9 myeloid progenitors, no estrogen, GFP autofluorescence flow cytometry; vehicle wells 0%, positive control 100%. shares compounds with Myeloid diff MLP. 2,300 tested, 7.4% active. fluorescence response, % (test concentration not listed);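 active = over 5% cells positive for green fluorescent reporter, or over 2% positive for both it and APC stain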;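 note: range taken on the double positive population between DMSO and positive control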
Numbers without * were called inactive; i = inactive; ? = inconclusive; . = no result shown; + = active, no number.

SMILES | Myeloid diff MLP | Vif inh | Pemphigus Ab inh | T cell HTS | Myeloid diff | GFP autofluor
O=C(NCCCn1cccn1)C1CCC(=O)N(Cc2cccc(C(F)(F)F)c2)C1 (configuration not stated) | i | 7 | 94 | i | . | .
Cc1ccc(-c2csc(NC(=O)/C=C/c3cccs3)n2)cc1C | i | 11 | 85 | 80 | i | 0
Cc1cnc(NC(=O)Cc2ccccc2Cl)s1 | i | 0 | 100 | 201 | i | 0
COC(=O)COc1ccc(S(=O)(=O)Nc2ccc3c(c2)OCO3)cc1Cl | + | 3 | 107 | 356 | i | 0
Cc1cccc(-c2sc(Nc3ccccc3)n[n+]2-c2ccc(F)cc2)c1 | i | 3 | 105 | 186 | . | .
CCOC(=O)C1(C)CCCN(C(=O)CCc2ccccc2)C1 (configuration not stated) | i | -3 | . | . | . | .
COc1ccc2c(c1O)C(=O)c1ccccc1C2=O | . | . | . | 374 | . | .
OC(CNCCCN1CCCCC1)COc1ccccc1 (configuration not stated) | + | 13 | 112 | 375 | i | 0
COc1ccc(C(=O)COC(=O)c2cnc(C)cn2)cc1OC | i | 19 | 326 | 367 | i | 0
CCC(C)Nc1nc2c(c(=O)[nH]c(=O)n2C)n1CCCc1ccccc1 (configuration not stated) | i | 14 | 97 | 250 | . | .
CCOC(=O)N1CCN(C(=O)C2CCN(S(=O)(=O)N3CCCC3)CC2)CC1 | + | 2 | 98 | 226 | i | 0
C=CCc1cccc(C=Nc2cc(Br)ccc2O)c1O | + | 4 | 132 | 264 | i | 0
Cc1cccc(C(=O)Nc2ccc(C(=O)N/N=C/c3ccc(C)o3)cc2)c1 | ? | 2 | 99 | 231 | . | .
CC(=O)C1=C(C)N=c2s/c(=C/c3ccc4c(c3)OCO4)c(=O)n2C1c1ccc(N(C)C)cc1 (configuration not stated) | + | 7 | 92 | . | i | 22*
COc1cccc(Cn2cnc3c(N)c(C)c(C)cc32)c1 | i | 0 | 137 | 305 | i | 0
CC(=O)NC/C(C)=N\Nc1ccc([N+](=O)[O-])cc1 | + | 1 | 110 | 154 | i | 49*
Cc1cc(C)n2nc(/C(C#N)=C/c3ccccn3)c(C#N)c2n1 | ? | 2 | 87 | 352 | . | .
COc1cccc(C2CC(c3ccccc3)=NN2S(=O)(=O)c2ccc(C)cc2)c1OC (configuration not stated) | + | -13 | 359 | 333 | i | 93*
COc1ccc(NC(=O)CSc2nnc(C)c3ccccc23)cc1 | i | -2 | 160 | 400 | . | .
COc1ccccc1CCn1cnc(Cc2ccccc2)c1C(C)C | i | . | . | . | . | .
CC(C)CC(=O)NC(NC(=S)Nc1ccccc1)C(Cl)(Cl)Cl (configuration not stated) | i | 6 | 105 | 261 | i | 0
Cc1c(OCC(=O)NC2CCN(Cc3ccccc3)CC2)ccc2c3c(c(=O)oc12)CCC3 | ? | 4 | 94 | 465 | . | .
CCN(CC)c1ncnc2c1ncn2[C@H]1CN(Cc2ccc3c(c2)OCO3)C[C@@H](CO)O1 | i | 3 | . | . | . | .
CCCCOC(=O)C1=C(C)NC(=O)NC1c1ccc([N+](=O)[O-])s1 (configuration not stated) | + | 0 | . | 600 | i | 0
COc1ccc(-c2nc3ncccc3n2O)cc1 | i | 3 | 99 | 339 | . | .
SMILES | Myeloid diff MLP | Vif inh | Pemphigus Ab inh | T cell HTS | Myeloid diff | GFP autofluor
Cc1occc1C(=O)N/N=C/C(Br)=C/c1ccccc1 | + | -4 | 103 | 89 | i | 0
Cn1c(NCc2cccnc2)nc2cc(-c3cccc(C(=O)NCCO)c3)sc2c1=O | + | . | . | . | i | 1
CCN(CC)CCn1c(NS(=O)(=O)c2ccc(C)cc2)nc2ccccc21 | i | -2 | 139 | 516 | . | .
CCn1c(COc2ccccc2)nnc1SCC(=O)C(C)(C)C | + | -3 | . | 308 | i | 0
Cc1ccc(CNc2ncnc3ccc(-c4ccoc4C)cc23)o1 | i | . | . | . | . | .
Cc1ccc(-c2nc(Nc3cccc(C)c3)sc2CC(=O)O)cc1 | i | -8 | 86 | 637 | . | .
CCc1ccc(C=C2SC(=S)N(CCCC(=O)Nc3ccc(C(=O)O)cc3)C2=O)cc1 | i | . | . | . | i | 0
Cc1ccc(C(=O)Nc2nnc(COCCO)s2)cc1 | i | -13 | . | . | . | .
CCC(C)[C@H](NC(=O)NC1CCCc2ccccc21)C(=O)OC (some centres not stated) | i | 11 | . | 245 | . | .
Cc1ccc(S(=O)(=O)N2CCOCC2)cc1NC(=O)COC(=O)/C=C/c1ccc(F)cc1 | i | -3 | . | 236 | i | 0
O=C1COc2ccc(C(=O)NCc3ccco3)cc2N1 | i | -10 | 84 | 504 | i | 0
COc1ccc(N2CCN(C(=S)Nc3ccc(C)cc3)CC2)cc1 | i | 0 | 102 | 285 | . | .
Cc1ccccc1SCC(=O)OCC(=O)NCCNC(=O)COC(=O)CSc1ccccc1C | i | 8 | 105 | 413 | . | .
COc1ccc(CC(=O)OCC(=O)Nc2ccc3[nH]c(=O)[nH]c3c2)cc1OC | i | 6 | 100 | . | . | .
Cc1ccc(NC(=O)CSCC(=O)NCc2cccc(C(F)(F)F)c2)cc1 | + | 5 | 104 | 866 | i | 0
O=C(CN1C(=O)NC2(CCCCCCC2)C1=O)Nc1ccc(Cl)cc1 | i | -2 | 100 | 146 | . | .
C1CCC2(CC1)C1=C(CCCC1)Nc1nnnn12 | + | -2 | 100 | 294 | i | 0
O=C(Cn1cccc1C(=O)c1ccccc1)NCc1ccccc1 | i | 2 | . | 216 | . | .
O=C(O)CN1C(=O)/C(=C\c2ccc(OC(=O)c3ccco3)cc2)SC1=S | i | -3 | 110 | 407 | . | .
NNC(=O)c1nc[nH]c1C(=O)Nc1ccccc1[N+](=O)[O-] | i | 1 | 110 | 140 | . | .
